Assay results: ChEMBL document CHEMBL2407003, “Effects of (-)-epicatechin and derivatives on nitric oxide mediated induction of mitochondrial proteins” (Bioorg Med Chem Lett, 2013)
Calls of active or inactive are those of the source. The rule behind the calls is not given here.

How the values were obtained:
[1] = target: T1, Citrate synthase, mitochondrial (Bos taurus) (UniProt Q29RK1); test: Induction of citrate synthase activity in BCAEC at EC50 after 48 hrs relative to control
T1 sequence (whole entry): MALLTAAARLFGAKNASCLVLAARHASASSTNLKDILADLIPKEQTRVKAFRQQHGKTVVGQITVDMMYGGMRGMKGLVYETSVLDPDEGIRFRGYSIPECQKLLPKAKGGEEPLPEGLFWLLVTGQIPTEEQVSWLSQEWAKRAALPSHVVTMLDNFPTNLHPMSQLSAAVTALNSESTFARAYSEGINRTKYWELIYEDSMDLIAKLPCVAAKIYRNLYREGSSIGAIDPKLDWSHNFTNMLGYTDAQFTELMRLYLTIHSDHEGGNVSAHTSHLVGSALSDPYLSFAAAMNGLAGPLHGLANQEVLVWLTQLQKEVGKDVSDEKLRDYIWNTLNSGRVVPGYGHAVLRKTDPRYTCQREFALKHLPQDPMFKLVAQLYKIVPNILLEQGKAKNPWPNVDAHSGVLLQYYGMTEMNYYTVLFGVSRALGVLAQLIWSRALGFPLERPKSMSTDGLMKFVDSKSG

[2] = Upregulation of mitochondrial complex-1 expression in BCAEC at EC50 after 48 hrs by Western blot analysis in presence of L-NAME; assay type: functional; settings: Bos taurus
Nitric oxide synthase 3 = target: T2, Nitric oxide synthase 3 (Bos taurus, UniProt P29473); test: Activation of eNOS in BCAEC assessed as increase in nitric oxide level after 10 mins by fluorometric analysis
T2 sequence (P29473 whole entry): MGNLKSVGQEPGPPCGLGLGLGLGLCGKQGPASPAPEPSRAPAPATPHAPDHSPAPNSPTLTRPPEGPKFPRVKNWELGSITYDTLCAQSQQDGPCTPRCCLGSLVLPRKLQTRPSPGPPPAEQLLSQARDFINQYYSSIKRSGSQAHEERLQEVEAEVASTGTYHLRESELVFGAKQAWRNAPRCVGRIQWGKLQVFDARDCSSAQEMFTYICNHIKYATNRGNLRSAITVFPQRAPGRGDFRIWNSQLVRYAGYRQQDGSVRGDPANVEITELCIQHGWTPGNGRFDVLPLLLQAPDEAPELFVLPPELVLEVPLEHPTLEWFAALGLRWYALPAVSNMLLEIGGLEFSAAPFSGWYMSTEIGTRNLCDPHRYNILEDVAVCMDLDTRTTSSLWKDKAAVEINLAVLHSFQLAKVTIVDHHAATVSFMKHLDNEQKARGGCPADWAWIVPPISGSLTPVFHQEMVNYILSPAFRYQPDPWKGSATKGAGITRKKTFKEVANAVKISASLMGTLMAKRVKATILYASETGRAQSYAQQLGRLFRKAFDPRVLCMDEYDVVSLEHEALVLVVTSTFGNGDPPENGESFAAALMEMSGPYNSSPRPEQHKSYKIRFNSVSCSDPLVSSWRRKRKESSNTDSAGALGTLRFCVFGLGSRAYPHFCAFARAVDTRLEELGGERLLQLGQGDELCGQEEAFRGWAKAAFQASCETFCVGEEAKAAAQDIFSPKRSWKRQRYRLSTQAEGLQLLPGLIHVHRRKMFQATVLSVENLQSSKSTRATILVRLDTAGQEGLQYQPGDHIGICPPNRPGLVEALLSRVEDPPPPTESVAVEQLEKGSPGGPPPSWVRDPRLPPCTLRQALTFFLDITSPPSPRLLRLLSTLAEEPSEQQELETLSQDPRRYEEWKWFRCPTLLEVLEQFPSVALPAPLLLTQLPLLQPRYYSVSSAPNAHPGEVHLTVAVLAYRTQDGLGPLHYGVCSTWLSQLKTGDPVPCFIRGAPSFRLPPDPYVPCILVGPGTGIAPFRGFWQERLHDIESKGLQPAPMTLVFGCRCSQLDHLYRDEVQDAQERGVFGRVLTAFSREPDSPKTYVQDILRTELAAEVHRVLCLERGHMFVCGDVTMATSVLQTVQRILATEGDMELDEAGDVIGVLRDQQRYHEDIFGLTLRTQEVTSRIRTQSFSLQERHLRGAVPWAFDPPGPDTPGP
How it was run: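 Bovine coronary artery endothelial cells, in triplicate, were exposed to a range of concentrations of each compound. Medium was collected 10 min after treatment, and NO was quantified as nitrite/nitrate with a commercial kit. Sigmoidal concentration-response curves were fitted to the triplicate means to give EC50.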

[3] = target: T1, Citrate synthase, mitochondrial (Bos taurus); test: Induction of citrate synthase activity in BCAEC at EC50 after 48 hrs in presence of L-NAME
[4] = Upregulation of mitofilin expression in BCAEC at EC50 after 48 hrs by Western blot analysis in presence of L-NAME; assay type: functional; settings: Bos taurus
[5] = Upregulation of mitochondrial complex-2 expression in BCAEC at EC50 after 48 hrs by Western blot analysis in presence of L-NAME; assay type: functional; settings: Bos taurus
[6] = Upregulation of mitochondrial complex-1 expression in BCAEC at EC50 after 48 hrs by Western blot analysis relative to control; assay type: functional; settings: Bos taurus
[7] = Upregulation of porin expression in BCAEC at EC50 after 48 hrs by Western blot analysis; assay type: functional; settings: Bos taurus
[8] = Upregulation of porin expression in BCAEC at EC50 after 48 hrs by Western blot analysis in presence of L-NAME; assay type: functional; settings: Bos taurus
[9] = Upregulation of mitofilin expression in BCAEC at EC50 after 48 hrs by Western blot analysis; assay type: functional; settings: Bos taurus
[10] = Upregulation of TFAM expression in BCAEC at EC50 after 48 hrs by Western blot analysis in presence of L-NAME; assay type: functional; settings: Bos taurus
[11] = Upregulation of mitochondrial complex-2 expression in BCAEC at EC50 after 48 hrs by Western blot analysis relative to control; assay type: functional; settings: Bos taurus
[12] = Upregulation of mitochondrial complex-1 expression in BCAEC at 100 nmol/L after 48 hrs by Western blot analysis; assay type: functional; settings: Bos taurus
[13] = Upregulation of TFAM expression in BCAEC at EC50 after 48 hrs by Western blot analysis; assay type: functional; settings: Bos taurus
[14] = Upregulation of mitochondrial complex-1 expression in BCAEC at 0.01 nmol/L after 48 hrs by Western blot analysis; assay type: functional; settings: Bos taurus

SMILES | Activity [1] | Activity [2] | EC50 (Nitric oxide synthase 3) | Activity [3] | Activity [4] | Activity [5] | Activity [6] | Activity [7] | Activity [8] | Activity [9] | Activity [10] | Activity [11] | Activity [12] | Activity [13] | Activity [14]
CCOc1cc([C@H]2Oc3cc(O)cc(O)c3C[C@H]2O)ccc1O | 30% | inactive | 1 nM | inactive | inactive | inactive | inactive | Active | inactive |  |  |  |  |  | 
Oc1cc(O)c2c(c1)O[C@H](c1ccc(O)c(O)c1)[C@H](O)C2 [(-)-EPICATECHIN] | 30% | inactive | 2 nM | inactive | inactive | inactive | 20% | inactive | inactive | Active | inactive | 25% | Active | Active | 
CC(=O)Oc1cc(OC(C)=O)c2c(c1)O[C@H](c1ccc(OC(C)=O)c(OC(C)=O)c1)[C@H](OC(C)=O)C2 [EPICATECHIN PENTAACETATE] | 30% | inactive | 0.006 nM | inactive | inactive | inactive | 60% | Active | inactive | Active | inactive | 25% |  | Active | Active
